Experimental data from different studies.
Each line is one published result; the experiments were not run side by side. Values after ≈ are worked out from the molar mass of the structure shown.
Organism: Pichia kudriavzevii

The MIC of `OC(CN1CCOCC1)(Cn1cncn1)c1ccc(F)cc1F` (stereo not drawn) is reported as over 31.3 µg/mL (microbial growth, broth dilution; ATCC6258; 48 h).
For `COc1cc(NC(C)CCCN)c2nc(C(C)(C)C)ccc2c1Oc1ccc(Cl)c(Cl)c1` (stereo not drawn), the IC50 was 8.65 µg/mL (microbial growth; ATCC6258).
For `C[C@@H]1[C@H](O)[C@@H](C)/C=C/C=C/C=C/C=C/C=C/C=C/C=C/[C@H](O[C@@H]2O[C@H](C)[C@@H](O)[C@H](N)[C@@H]2O)C[C@@H]2O[C@](O)(C[C@@H](O)C[C@@H](O)[C@H](O)CC[C@@H](O)C[C@@H](O)CC(=O)O[C@H]1C)C[C@H](O)[C@H]2C(=O)O`, the MIC90 was 0.125 µg/mL (≈ 0.135 µM) (microbial growth).
The MIC of `C[C@@H]1[C@H](O)[C@@H](C)/C=C/C=C/C=C/C=C/C=C/C=C/C=C/[C@H](O[C@@H]2O[C@H](C)[C@@H](O)[C@H](N)[C@@H]2O)C[C@@H]2O[C@](O)(C[C@@H](O)C[C@@H](O)[C@H](O)CC[C@@H](O)C[C@@H](O)CC(=O)O[C@H]1C)C[C@H](O)[C@H]2C(=O)O` is reported as 3.9 µg/mL (≈ 4.22 µM) (microbial growth, broth dilution; ATCC6258; 48 h).
For `CCCCCOc1c(OC)cc(NC(C)CCCNC(=O)C(N)Cc2ccccc2)c2nc(C(C)(C)C)ccc12` (stereo not drawn), the IC50 was 7.37 µg/mL (microbial growth; ATCC6258).
For `C[C@@H]1[C@H](O)[C@@H](C)/C=C/C=C/C=C/C=C/C=C/C=C/C=C/[C@H](O[C@@H]2O[C@H](C)[C@@H](O)[C@H](N)[C@@H]2O)C[C@@H]2O[C@](O)(C[C@@H](O)C[C@@H](O)[C@H](O)CC[C@@H](O)C[C@@H](O)CC(=O)O[C@H]1C)C[C@H](O)[C@H]2C(=O)O`, the IC50 was 0.65 µg/mL (microbial growth, broth dilution; ATCC6258).
With `CCCCCCOc1c(OC)cc(NC(C)CCCN)c2nc(C(C)(C)C)ccc12` (stereo not drawn) the IC50 was 7.16 µg/mL (microbial growth; ATCC6258).
`C[C@@H](c1ncncc1F)[C@](O)(Cn1cncn1)c1ccc(F)cc1F` gave an MIC90 of 0.25 µg/mL (≈ 0.716 µM) (microbial growth).
`C=CCCCCCCCCCCCC(O)CC(O)CO` (stereo not drawn) gave an IC50 of over 200 µg/mL (microbial growth, broth dilution; ATCC6258).
With `CCCCCOc1c(OC)cc(NC(C)CCCNC(=O)C(N)Cc2cc3ccccc3[nH]2)c2nc(C(C)(C)C)ccc12` (stereo not drawn) the IC50 was 4.28 µg/mL (microbial growth; ATCC6258).
The MIC of `CCCCCCCCCCCCN1CCN(CC(O)(Cn2cncn2)c2ccc(F)cc2F)CC1` (stereo not drawn) is reported as 0.48 µg/mL (≈ 0.976 µM) (microbial growth, broth dilution; ATCC6258; 48 h).
With `CCCCCCOc1c(OC)cc(NC(C)CCCN)c2nc(C(C)(C)C)cc(C)c12` (stereo not drawn) the MFC was 5 µg/mL (≈ 11.6 µM) (microbial killing; ATCC6258).
For `C[C@@H]1[C@H](O)[C@@H](C)/C=C/C=C/C=C/C=C/C=C/C=C/C=C/[C@H](O[C@@H]2O[C@H](C)[C@@H](O)[C@H](N)[C@@H]2O)C[C@@H]2O[C@](O)(C[C@@H](O)C[C@@H](O)[C@H](O)CC[C@@H](O)C[C@@H](O)CC(=O)O[C@H]1C)C[C@H](O)[C@H]2C(=O)O`, the IC50 was 560 nM (microbial growth; ATCC6258).
The MIC of `CCCCCCCCCCCCCCN1CCOCC1` is reported as over 31.3 µg/mL (microbial growth, broth dilution; ATCC6258; 48 h).
With `CC(=O)N1CCN(c2ccc(OCC3COC(Cn4ccnc4)(c4ccc(Cl)cc4Cl)O3)cc2)CC1` (stereo not drawn) the MIC90 was 1 µg/mL (≈ 1.88 µM) (microbial growth).
With `CN1CCN(CC(O)(Cn2cncn2)c2ccc(F)cc2F)CC1` (stereo not drawn) the MIC was 15.6 µg/mL (≈ 46.2 µM) (microbial growth, broth dilution; ATCC6258; 48 h).
With `CC(C)C1=CC2=CC(=O)[C@H]3C(C)(C)CCC[C@]3(C)C2=C(O)C1=O` the IC50 was 12 µg/mL (microbial growth; ATCC6258).
`CCCCCCCCOc1c(OC)cc(NC(C)CCCN)c2nc(C(C)(C)C)ccc12` (stereo not drawn) has an IC50 of 5.82 µg/mL (microbial growth; ATCC6258).
`CCCCCCCCCCCN1CCN(CC(O)(Cn2cncn2)c2ccc(F)cc2F)CC1` (stereo not drawn) gave an MIC of 1.95 µg/mL (≈ 4.08 µM) (microbial growth, broth dilution; ATCC6258; 48 h).
For `CCCCCOc1c(OC)cc(NC(C)CCCNC(=O)C(N)CC(C)C)c2nc(C(C)(C)C)ccc12` (stereo not drawn), the MFC was 10 µg/mL (≈ 19.4 µM) (microbial killing; ATCC6258).
For `CCCCCCCCCN1CCN(CC(O)(Cn2cncn2)c2ccc(F)cc2F)CC1` (stereo not drawn), the MIC was 0.975 µg/mL (≈ 2.17 µM) (microbial growth, broth dilution; ATCC6258; 48 h).
For `C[C@@H]1[C@H](O)[C@@H](C)/C=C/C=C/C=C/C=C/C=C/C=C/C=C/[C@H](O[C@@H]2O[C@H](C)[C@@H](O)[C@H](N)[C@@H]2O)C[C@@H]2O[C@](O)(C[C@@H](O)C[C@@H](O)[C@H](O)CC[C@@H](O)C[C@@H](O)CC(=O)O[C@H]1C)C[C@H](O)[C@H]2C(=O)O`, the MFC was 1.25 µg/mL (≈ 1.35 µM) (microbial killing; ATCC6258).
`Fc1ccc(C2(Cn3cncn3)CO2)c(F)c1` (stereo not drawn) gave an MIC of over 31.3 µg/mL (microbial growth, broth dilution; ATCC6258; 48 h).
For `C#CCCCCCCCCC=CCC(O)CC(O)CO` (stereo not drawn), the IC50 was over 8 µg/mL (microbial growth, broth dilution; ATCC6258).
